ChEMBL document CHEMBL3124849, “Total synthesis of burkholdacs A and B and 5,6,20-tri-epi-burkholdac A: HDAC inhibition and antiproliferative activity” (Eur J Med Chem, 2014)

Assays:
[1] = Selectivity index, ratio of IC50 for mouse HDAC6 to IC50 for human HDAC1
How it was run: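 Ratio of HDAC6 IC50 to HDAC1 IC50. Both enzymes were FLAG-immunopurified from transfected 293T cells: human HDAC1 and mouse HDAC6. Each was assayed on Ac-KGLGK(Ac)-MCA with 100 µM DTT at 37 °C for 30 min, developed with trypsin, and AMC read by fluorescence. IC50s are means of ≥3 curves.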

SF-268 = assay: Cytotoxicity against human SF268 cells by SRB assay; format: functional
How it was run: (§1)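 Tested at the Japanese Foundation for Cancer Research panel of 39 human cancer cell lines. Five concentrations per compound, spanning 10^-10 to 10^-6 M or 10^-8 to 10^-4 M. Growth measured by sulforhodamine B colorimetry. GI50 is the concentration giving 50% growth inhibition relative to control.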

U-251 = assay: Cytotoxicity against human U251 cells by SRB assay; format: functional; how it was run: as §1
MDA-MB-231 = assay: Cytotoxicity against human MDA-MB-231 cells by SRB assay; format: functional; how it was run: as §1
[2] = Cytotoxicity against human HBC5 cells by SRB assay; format: functional; how it was run: as §1
MCF7 = assay: Cytotoxicity against human MCF7 cells by SRB assay; format: functional; how it was run: as §1
[3] = Cytotoxicity against human BSY1 cells by SRB assay; format: functional; settings: BSY-1; how it was run: as §1
[4] = Cytotoxicity against human HBC4 cells by SRB assay; format: functional; how it was run: as §1
Histone deacetylase 1 [5] = target: T1, Histone deacetylase 1 (Homo sapiens, UniProt Q13547); assay: Ratio of FK228 IC50 to compound IC50 for human HDAC1 expressed in human 293T cells; format: cell-based
How it was run: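 FLAG-tagged human HDAC1 was expressed transiently in 293T cells (pcDNA3-HDAC1), immunoprecipitated with anti-FLAG M2 and eluted with FLAG peptide. Enzyme was incubated with 2 mM stock Ac-KGLGK(Ac)-MCA in 20 mM Tris-HCl pH 8.0, 150 mM NaCl, 10% glycerol, 100 μM DTT, for 30 min at 37 °C. Trypsin then released AMC, read by fluorescence. IC50 is the mean of ≥3 dose-response curves; FK228 reference run alongside.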

[6] = target: T2, Protein deacetylase HDAC6 (Mus musculus, UniProt Q9Z2V5); assay: Inhibition of mouse HDAC6 expressed in human 293T cells using Ac-KGLGK(Ac)-MCA as substrate after 30 mins by fluorescence assay; format: cell-based
T2 sequence (Q9Z2V5 whole entry): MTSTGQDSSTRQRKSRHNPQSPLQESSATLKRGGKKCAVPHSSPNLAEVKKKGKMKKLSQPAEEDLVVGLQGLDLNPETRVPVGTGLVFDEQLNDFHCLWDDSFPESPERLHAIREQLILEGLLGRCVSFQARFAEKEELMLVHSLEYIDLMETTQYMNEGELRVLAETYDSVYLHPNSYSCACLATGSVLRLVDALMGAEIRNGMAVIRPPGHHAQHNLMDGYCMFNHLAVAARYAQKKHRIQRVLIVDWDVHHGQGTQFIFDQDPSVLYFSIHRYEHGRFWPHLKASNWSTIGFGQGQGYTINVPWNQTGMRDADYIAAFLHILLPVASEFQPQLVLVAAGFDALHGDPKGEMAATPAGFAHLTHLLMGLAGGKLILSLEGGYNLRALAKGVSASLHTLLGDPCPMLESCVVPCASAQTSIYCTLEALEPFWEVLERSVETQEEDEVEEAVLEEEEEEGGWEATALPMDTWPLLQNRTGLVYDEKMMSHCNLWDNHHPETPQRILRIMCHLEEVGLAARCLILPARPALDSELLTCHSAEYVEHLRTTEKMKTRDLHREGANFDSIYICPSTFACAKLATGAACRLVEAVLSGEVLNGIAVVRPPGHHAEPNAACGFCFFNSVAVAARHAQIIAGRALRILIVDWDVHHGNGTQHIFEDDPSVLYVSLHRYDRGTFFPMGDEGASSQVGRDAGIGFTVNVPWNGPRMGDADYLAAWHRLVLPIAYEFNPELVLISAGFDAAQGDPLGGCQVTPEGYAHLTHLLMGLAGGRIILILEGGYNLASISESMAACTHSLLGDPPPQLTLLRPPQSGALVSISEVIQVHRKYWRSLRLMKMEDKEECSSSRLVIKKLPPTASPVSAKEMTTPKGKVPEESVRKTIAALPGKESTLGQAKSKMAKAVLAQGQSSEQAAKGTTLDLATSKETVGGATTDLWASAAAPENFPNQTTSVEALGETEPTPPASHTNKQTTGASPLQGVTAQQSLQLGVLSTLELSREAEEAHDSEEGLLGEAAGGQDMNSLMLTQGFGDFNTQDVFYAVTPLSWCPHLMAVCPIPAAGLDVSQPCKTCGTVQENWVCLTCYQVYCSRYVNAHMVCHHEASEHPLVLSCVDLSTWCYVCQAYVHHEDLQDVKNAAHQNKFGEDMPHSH

Histone deacetylase 1 [7] = target: T1, Histone deacetylase 1; assay: Inhibition of human HDAC1 expressed in human 293T cells using Ac-KGLGK(Ac)-MCA as substrate after 30 mins by fluorescence assay
PC-3 = assay: Cytotoxicity against human PC3 cells by SRB assay; format: functional; how it was run: as §1
DU-145 = assay: Cytotoxicity against human DU145 cells by SRB assay; format: functional; how it was run: as §1
[8] = Cytotoxicity against human MKN45 cells by SRB assay; format: functional; settings: MKN-45; how it was run: as §1
[9] = Cytotoxicity against human MKN74 cells by SRB assay; format: functional; settings: MKN-74; how it was run: as §1
[10] = Cytotoxicity against human MKN7 cells by SRB assay; format: functional; settings: MKN-7; how it was run: as §1
[11] = Cytotoxicity against human MKN28 cells by SRB assay; format: functional; settings: MKN-28; how it was run: as §1
[12] = Cytotoxicity against human MKN1 cells by SRB assay; format: functional; settings: MKN-1; how it was run: as §1
St-4 = assay: Cytotoxicity against human St-4 cells by SRB assay; format: functional; how it was run: as §1
ACHN = assay: Cytotoxicity against human ACHN cells by SRB assay; format: functional; how it was run: as §1
[13] = Cytotoxicity against human RXF631L cells by SRB assay; format: functional; settings: RXF 631; how it was run: as §1
SK-OV-3 = assay: Cytotoxicity against human SKOV3 cells by SRB assay; format: functional; how it was run: as §1
OVCAR-8 = assay: Cytotoxicity against human OVCAR8 cells by SRB assay; format: functional; how it was run: as §1
[14] = Cytotoxicity against human OVCAR5 cells by SRB assay; format: functional; settings: OVCAR-5; how it was run: as §1
[15] = Cytotoxicity against human OVCAR4 cells by SRB assay; format: functional; settings: OVCAR-4; how it was run: as §1
OVCAR-3 = assay: Cytotoxicity against human OVCAR3 cells by SRB assay; format: functional; how it was run: as §1
LOX IMVI = assay: Cytotoxicity against human LOXIMVI cells by SRB assay; format: functional; how it was run: as §1
[16] = Cytotoxicity against human DMS273 cells by SRB assay; format: functional; settings: DMS-273; how it was run: as §1
[17] = Cytotoxicity against human DMS114 cells by SRB assay; format: functional; settings: DMS-114; how it was run: as §1
NCI-H460 = assay: Cytotoxicity against human NCI-H460 cells by SRB assay; format: functional; how it was run: as §1
A549 = assay: Cytotoxicity against human A549 cells by SRB assay; format: functional; how it was run: as §1
NCI-H226 = assay: Cytotoxicity against human NCI-H226 cells by SRB assay; format: functional; how it was run: as §1
NCI-H522 = assay: Cytotoxicity against human NCI-H522 cells by SRB assay; format: functional; how it was run: as §1
NCI-H23 = assay: Cytotoxicity against human NCI-H23 cells by SRB assay; format: functional; how it was run: as §1
HCT-116 = assay: Cytotoxicity against human HCT116 cells by SRB assay; format: functional; how it was run: as §1
HCT-15 = assay: Cytotoxicity against human HCT15 cells by SRB assay; format: functional; how it was run: as §1
HT-29 = assay: Cytotoxicity against human HT-29 cells by SRB assay; format: functional; how it was run: as §1
KM12 = assay: Cytotoxicity against human KM12 cells by SRB assay; format: functional; how it was run: as §1
[18] = Cytotoxicity against human SNB78 cells by SRB assay; format: functional; settings: SNB-78; how it was run: as §1
HCC 2998 = assay: Cytotoxicity against human HCC2998 cells by SRB assay; format: functional; how it was run: as §1
SNB-75 = assay: Cytotoxicity against human SNB75 cells by SRB assay; format: functional; how it was run: as §1
SF-295 = assay: Cytotoxicity against human SF295 cells by SRB assay; format: functional; how it was run: as §1
SF-539 = assay: Cytotoxicity against human SF539 cells by SRB assay; format: functional; how it was run: as §1

T1 sequence (Q13547 whole entry): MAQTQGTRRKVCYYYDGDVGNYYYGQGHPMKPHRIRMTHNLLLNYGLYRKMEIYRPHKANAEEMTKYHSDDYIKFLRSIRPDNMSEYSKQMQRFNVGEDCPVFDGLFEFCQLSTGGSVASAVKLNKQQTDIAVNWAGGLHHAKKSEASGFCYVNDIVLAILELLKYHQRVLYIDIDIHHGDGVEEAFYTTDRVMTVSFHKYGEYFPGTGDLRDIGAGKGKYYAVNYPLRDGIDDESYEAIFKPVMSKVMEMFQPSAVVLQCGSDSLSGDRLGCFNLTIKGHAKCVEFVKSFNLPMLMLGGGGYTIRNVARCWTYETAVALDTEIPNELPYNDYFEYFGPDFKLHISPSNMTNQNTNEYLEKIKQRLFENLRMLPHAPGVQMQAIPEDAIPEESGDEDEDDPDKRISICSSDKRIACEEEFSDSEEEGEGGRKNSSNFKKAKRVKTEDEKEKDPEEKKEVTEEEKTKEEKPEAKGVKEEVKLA

For CC(C)[C@H]1NC(=O)[C@H]2CSSCC/C=C/[C@H](CC(=O)N[C@H](C)C(=O)N2)OC(=O)C[C@@H]1O, the Ratio IC50 [1] was 485.

CC[C@H](C)[C@H]1NC(=O)[C@H]2CSSCC/C=C/[C@H](CC(=O)N[C@H](CCSC)C(=O)N2)OC(=O)C[C@@H]1O [THAILANDEPSIN A] showed a GI50 (SF-268) of 4.1 nM, a GI50 (U-251) of 4.4 nM and a GI50 (MDA-MB-231) of 2.6 nM. For the same compound, the GI50 [2] was 2.3 nM, the GI50 (MCF7) was 2.8 nM and the GI50 [3] was 5 nM. The GI50 [4] was 3.8 nM, the Ratio IC50 (Histone deacetylase 1 [5]) was 3 and the Ratio IC50 [1] was 992. The IC50 [6] was 992 nM, the IC50 (Histone deacetylase 1 [7]) was 1 nM and the GI50 (PC-3) was 8.3 nM. It also gave a GI50 (DU-145) of 3.1 nM, a GI50 [8] of 14 nM and a GI50 [9] of 2.9 nM. For the same compound, the GI50 [10] was 10 nM, the GI50 [11] was 16 nM and the GI50 [12] was 2.5 nM. It also gave a GI50 (St-4) of 1.1 nM, a GI50 (ACHN) of 6.6 nM and a GI50 [13] of 2.3 nM. It also gave a GI50 (SK-OV-3) of 1.9 nM, a GI50 (OVCAR-8) of 0.72 nM and a GI50 [14] of 1.6 nM. For the same compound, the GI50 [15] was 5 nM, the GI50 (OVCAR-3) was 2.8 nM and the GI50 (LOX IMVI) was 2.5 nM. The GI50 [16] was 2.7 nM, the GI50 [17] was 3.2 nM and the GI50 (NCI-H460) was 0.53 nM. For the same compound, the GI50 (A549) was 0.85 nM, the GI50 (NCI-H226) was 2.7 nM and the GI50 (NCI-H522) was 0.42 nM. The GI50 (NCI-H23) was 3.3 nM, the GI50 (HCT-116) was 0.51 nM and the GI50 (HCT-15) was 100 nM. It also gave a GI50 (HT-29) of 0.74 nM, a GI50 (KM12) of 3.6 nM and a GI50 [18] of 11 nM. The GI50 (HCC 2998) was 2.6 nM, the GI50 (SNB-75) was 1.4 nM and the GI50 (SF-295) was 2.3 nM. For the same compound, the GI50 (SF-539) was 0.7 nM.
